Test [1] has as its system Escherichia coli. The test is described as follows: Antibacterial activity against kanamycin-resistant Escherichia coli pETAACWT at 30 ug/disc […]. Type of test: functional, organism-based.
The subject of test [2] is Escherichia coli. Kind of test: Antibacterial activity against kanamycin-resistant Escherichia coli JR67 at 30 ug/disc […]. Type of test: functional, organism-based.
The subject of test [3] is Escherichia coli. Kind of test: Antibacterial activity against kanamycin-resistant Escherichia coli JR66 at 30 ug/disc […]. Type of test: functional, organism-based.
Test [4] deals with Escherichia coli. The test is described as follows: Antibacterial activity against gentamycin-resistant Escherichia coli JR88 at 30 ug/disc […]. Type of test: functional, organism-based.
A further test concerns Staphylococcus aureus. The test is described as follows: Antibacterial activity against Staphylococcus aureus at 30 ug/disc […]. Particulars: in the assay text read “paper disc method” for “dilution method”. Type of test: functional, organism-based. Summed up:
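Disc diffusion on LB solid medium with 30 µg compound per paper disc; growth inhibition of the S. aureus strain (sensitive to usual antibiotics) scored visually.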

A further test has as its system Enterococcus faecium. Kind of test: Inhibition of Enterococcus faecium aminoglycoside 6'-N-acetyltransferase.
In test [5] the test system is Escherichia coli. Kind of test: Antimicrobial activity against Escherichia coli MG1655 by dilution method. Type of test: functional. Summed up:
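MIC by standard broth dilution: overnight MG1655 cultures in LB (aminoglycoside-sensitive strain) diluted 100-fold, growth read as OD at 600 nm.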

In test [6] the test system is Escherichia coli. Kind of test: Antibacterial activity against kanamycin-resistant Escherichia coli pSF815A-1 at 30 ug/disc […]. Type of test: functional, organism-based.

The text below walks through data of ChEMBL document CHEMBL1142929, “The use of aminoglycoside derivatives to study the mechanism of aminoglycoside 6'-N-acetyltransferase and the role of 6'-NH2 in antibacterial activity” (2007).

Calls of active or inactive are those of the source. No cut-off for these calls is given here.

On to `N[C@H]1[C@@H](O[C@H]2[C@H](O)[C@@H](O)[C@H](N)C[C@@H]2N)O[C@H](CNC(=O)CS)[C@@H](O)[C@@H]1O`, for which the outcome in the test with Escherichia coli [1], in the test with Escherichia coli [2], in the test on Escherichia coli [3], in the test on Escherichia coli [4], in the test with Staphylococcus aureus and in the test with Enterococcus faecium was inactive.

For the compound `C#CCC(=O)NC[C@H]1O[C@H](O[C@H]2[C@H](O)[C@@H](O)[C@H](N)C[C@@H]2N)[C@H](N)[C@@H](O)[C@@H]1O`, the result with Escherichia coli [1], in the test with Escherichia coli [2], in the test on Escherichia coli [3], with Escherichia coli [4], with Staphylococcus aureus and in the test on Enterococcus faecium was inactive.

In the case of `N[C@H]1[C@@H](O[C@H]2[C@H](O)[C@@H](O)[C@H](N)C[C@@H]2N)O[C@H](CNC(=O)CO)[C@@H](O)[C@@H]1O`, the result in the test with Escherichia coli [1], with Escherichia coli [2], in the test on Escherichia coli [3], in the test on Escherichia coli [4], in the test with Staphylococcus aureus and in the test with Enterococcus faecium was inactive. For the same compound, the minimal inhibitory concentration (MIC) (usually the least concentration at which growth counts as inhibited) against Escherichia coli [5] is less than 25 µg/mL.

`[N-]=[N+]=NCC(=O)NC[C@H]1O[C@H](O[C@H]2[C@H](O)[C@@H](O)[C@H](N)C[C@@H]2N)[C@H](N)[C@@H](O)[C@@H]1O`: the outcome in the test with Escherichia coli [1], in the test on Escherichia coli [2], in the test on Escherichia coli [3], in the test with Escherichia coli [4], in the test with Staphylococcus aureus and in the test with Enterococcus faecium was inactive.

As to `NCC(=O)NC[C@H]1O[C@H](O[C@H]2[C@H](O)[C@@H](O)[C@H](N)C[C@@H]2N)[C@H](N)[C@@H](O)[C@@H]1O`, the outcome with Escherichia coli [1], with Escherichia coli [2], in the test on Escherichia coli [3], with Escherichia coli [4], with Staphylococcus aureus and with Enterococcus faecium was inactive. Also, the minimal inhibitory concentration (MIC) with Escherichia coli [5] is less than 50 µg/mL.

Consider `N[C@H]1[C@@H](O[C@H]2[C@H](O)[C@@H](O)[C@H](N)C[C@@H]2N)O[C@H](CNC(=O)c2ccccc2)[C@@H](O)[C@@H]1O`, for which the result in the test with Escherichia coli [1], with Escherichia coli [2], with Escherichia coli [3], in the test with Escherichia coli [4], in the test on Escherichia coli [6] and with Staphylococcus aureus was inactive. Further, the result in the test on Enterococcus faecium was inactive.

Take `NCCC(=O)NC[C@H]1O[C@H](O[C@H]2[C@H](O)[C@@H](O)[C@H](N)C[C@@H]2N)[C@H](N)[C@@H](O)[C@@H]1O`: the outcome in the test on Escherichia coli [1], in the test with Escherichia coli [2], in the test with Escherichia coli [3], in the test on Escherichia coli [4], in the test with Staphylococcus aureus and in the test with Enterococcus faecium was inactive.

With `N[C@H]1[C@@H](O[C@H]2[C@H](O)[C@@H](O)[C@H](N)C[C@@H]2N)O[C@H](CNC(=O)Cc2cccc3ccccc23)[C@@H](O)[C@@H]1O`, the outcome in the test on Escherichia coli [1], with Escherichia coli [2], with Escherichia coli [3], in the test on Escherichia coli [4], with Staphylococcus aureus and with Enterococcus faecium was inactive.

Regarding `NC[C@H]1O[C@H](O[C@H]2[C@H](O)[C@@H](O)[C@H](N)C[C@@H]2N)[C@H](N)[C@@H](O)[C@@H]1O` [NEAMINE], in the test with Escherichia coli [5], the MIC is less than 6.25 µg/mL.
